Laboratory results as given in ChEMBL document CHEMBL1131011, “Pharmacophores incorporating numerous excluded volumes defined by X-ray crystallographic structure in three-dimensional database searching: application to the thyroid hormone receptor” (J Med Chem, 1998).

Molecular target: T1, Thyroid hormone receptor alpha (Homo sapiens, UniProt P10827)
T1 sequence (P10827 whole entry): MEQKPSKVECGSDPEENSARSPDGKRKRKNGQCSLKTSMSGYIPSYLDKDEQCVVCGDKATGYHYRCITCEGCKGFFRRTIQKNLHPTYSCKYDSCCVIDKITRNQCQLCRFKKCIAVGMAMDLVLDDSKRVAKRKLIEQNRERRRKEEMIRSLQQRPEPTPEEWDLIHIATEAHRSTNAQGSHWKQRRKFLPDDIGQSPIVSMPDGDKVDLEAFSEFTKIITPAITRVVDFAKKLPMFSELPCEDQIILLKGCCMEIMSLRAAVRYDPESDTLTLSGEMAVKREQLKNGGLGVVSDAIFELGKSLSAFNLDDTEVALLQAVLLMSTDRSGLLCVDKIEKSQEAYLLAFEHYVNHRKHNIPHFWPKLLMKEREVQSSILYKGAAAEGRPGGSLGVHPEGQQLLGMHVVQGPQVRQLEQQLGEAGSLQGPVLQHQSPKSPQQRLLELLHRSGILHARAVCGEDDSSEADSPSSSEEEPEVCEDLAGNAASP
Assay: Inhibitory activity expressed as concentration required to inhibit the binding of [125I]T3 to human thyroid hormone-alpha; call rule not given here
Outline: (§1)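 hTHR from nuclear extracts of baculovirus-infected sf-9 cells, 20 pM final, with [125I]T3 at 200 pM final. Compounds serially diluted in DMSO. Buffer: 400 mM KCl, K phosphate, 1 mM MgCl2, 0.5 mM EDTA, 8.7% glycerol, 6 mM monothioglycerol, 0.5% reticulocyte lysate; 18–20 h, 4 °C. Bound and free separated on Sephadex G-25, gamma-counted. IC50 from competition curve, second of two titrations.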

For `N=C(c1ccccn1)N(N)S(=O)(=O)c1cc(Cl)c(Oc2ccc([N+](=O)[O-])cc2Cl)c(Cl)c1`, which IC50 is on record?
Its IC50 is 39 µM.

With `O=C(Nc1ccc(Cc2ccc(NC(=O)c3cccc([N+](=O)[O-])c3)cc2)cc1)c1cccc([N+](=O)[O-])c1` as the compound, how does the IC50 read?
Its IC50 is 18.1 µM.

For `[NH-]C(c1cc(Cl)cc(Cl)c1)=[N+](N)S(=O)(=O)c1cc(Cl)c(Oc2ccc([N+](=O)[O-])cc2Cl)c(Cl)c1`, which IC50 is on record?
The IC50 was 0.93 µM.

`Cn1c(Cc2nn(C)c(=O)c3ccccc23)ccc1SCC(=O)c1ccc(Cl)cc1Cl` was tested. Which IC50 did it give?
The IC50 was 69 µM.

How did the IC50 turn out when `N=C(CCl)N(N)S(=O)(=O)c1cc(Cl)c(Oc2ccc([N+](=O)[O-])cc2Cl)c(Cl)c1` was run?
Its IC50 is 1.8 µM.

Molecular target: T1, Thyroid hormone receptor alpha
Assay: Inhibitory activity expressed as concentration required to inhibit the binding of [125I]T3 to human thyroid hormone-alpha; NA =Inactive
Outline: as §1

`N=C(c1ccc(Cl)cc1)N(N)S(=O)(=O)c1cc(Cl)c(Oc2ccc([N+](=O)[O-])cc2Cl)c(Cl)c1` was tested. Which IC50 did it give?
Its IC50 is “Not Active”.

With `Cn1c(Cc2nn(C)c(=O)c3ccccc23)ccc1SCc1ccc(Cl)cc1Cl` as the compound, how does the IC50 read?
The IC50 was “Not Active”.

`N=C(c1ccc(Cl)cc1)N(N)S(=O)(=O)c1cc(Cl)c(Oc2ccc([N+](=O)[O-])cc2)c(Cl)c1` was tested. Which IC50 did it give?
Its IC50 is “Not Active”.

Which IC50 does the source give for `N=C(c1cccnc1)N(N)S(=O)(=O)c1cc(Cl)c(Oc2ccc([N+](=O)[O-])cc2Cl)c(Cl)c1` here?
Its IC50 is “Not Active”.
